# Source: ChEMBL document CHEMBL1153953, “Synthesis and pharmacological evaluation of coumarin derivatives as cannabinoid receptor antagonists and inverse agonists” (Bioorg Med Chem, 2009)
# Key:
# [1] = target: T1, Cannabinoid receptor 2 (Homo sapiens, UniProt P34972); assay: Displacement of [3H]CP-55940 from human recombinant cannabinoid CB2 receptor expressed in HEK293 cells; type: cell-based
# [2] = target: Cannabinoid receptor 1 (Rattus norvegicus, UniProt P20272); assay: Displacement of [3H]CP-55940 from cannabinoid CB1 receptor in rat brain cortical membrane; type: cell membranes
# [3] = target: Cannabinoid receptor 1 (Homo sapiens) (UniProt P21554); assay: Inverse agonist activity at human recombinant cannabinoid CB1 receptor expressed in HEK293 cells assessed as decrease in GTPgammaS binding at 30 uM by liquid scintillation counting relative to CP-55940; type: functional, cell-based; set-up: scale not given: the % may be the effect or the level left
# [4] = target: Cannabinoid receptor 1 (Rattus norvegicus) (UniProt P20272); assay: Antagonist activity at cannabinoid CB1 receptor in rat brain cortical membrane assessed as effect on GTPgammaS binding at 30 uM by liquid scintillation counting relative to CP-55940; type: functional, cell membranes; set-up: scale not given: the % may be the effect or the level left
# [5] = target: Cannabinoid receptor 1 (Rattus norvegicus) (UniProt P20272); assay: Displacement of [3H]CP-55940 from cannabinoid CB1 receptor in rat brain cortical membrane at 10 uM; type: cell membranes
# Summary of the method: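 Competition vs 0.5 nM [3H]CP55,940 on rat brain cortical membranes (cortex homogenized in 0.32 M sucrose, differentially centrifuged), 50 µg protein/well, in 50 mM Tris-HCl pH 7.4, 3 mM MgCl2, 0.1% BSA; 2.5% DMSO final; rt, 2 h, started by protein; nonspecific with 10 µM unlabeled CP55,940; GF/C filtration, scintillation counting; ≥3 experiments in triplicate.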
# [6] = target: T1, Cannabinoid receptor 2; assay: Displacement of [3H]CP-55940 from human recombinant cannabinoid CB2 receptor expressed in HEK293 cells at 10 uM; type: cell-based
# Summary of the method: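 Competition vs 0.5 nM [3H]CP55,940 using commercial HEK293 EBNA membranes expressing human CB2, 50 µg protein/well, in 50 mM Tris-HCl pH 7.4, 3 mM MgCl2, 0.1% BSA; 2.5% DMSO final; rt, 2 h, started by protein; nonspecific with 10 µM unlabeled CP55,940; GF/C filtration, scintillation counting; ≥3 experiments in duplicate.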
# Cannabinoid receptor 1 (Homo sapiens), sequence (P21554 whole entry): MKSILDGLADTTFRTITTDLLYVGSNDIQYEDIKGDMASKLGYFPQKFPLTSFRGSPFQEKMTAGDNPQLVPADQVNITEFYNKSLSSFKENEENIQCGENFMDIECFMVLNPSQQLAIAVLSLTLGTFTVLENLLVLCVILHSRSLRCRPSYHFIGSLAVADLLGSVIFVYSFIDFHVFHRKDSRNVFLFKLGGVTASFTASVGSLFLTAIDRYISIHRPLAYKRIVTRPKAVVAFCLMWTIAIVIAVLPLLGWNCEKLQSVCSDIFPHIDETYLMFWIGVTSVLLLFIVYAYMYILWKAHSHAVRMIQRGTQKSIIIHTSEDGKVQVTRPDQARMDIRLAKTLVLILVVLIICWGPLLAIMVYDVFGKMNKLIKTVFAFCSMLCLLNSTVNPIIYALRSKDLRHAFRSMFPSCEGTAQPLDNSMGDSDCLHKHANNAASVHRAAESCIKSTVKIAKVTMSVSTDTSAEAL
# T1 sequence (P34972 whole entry): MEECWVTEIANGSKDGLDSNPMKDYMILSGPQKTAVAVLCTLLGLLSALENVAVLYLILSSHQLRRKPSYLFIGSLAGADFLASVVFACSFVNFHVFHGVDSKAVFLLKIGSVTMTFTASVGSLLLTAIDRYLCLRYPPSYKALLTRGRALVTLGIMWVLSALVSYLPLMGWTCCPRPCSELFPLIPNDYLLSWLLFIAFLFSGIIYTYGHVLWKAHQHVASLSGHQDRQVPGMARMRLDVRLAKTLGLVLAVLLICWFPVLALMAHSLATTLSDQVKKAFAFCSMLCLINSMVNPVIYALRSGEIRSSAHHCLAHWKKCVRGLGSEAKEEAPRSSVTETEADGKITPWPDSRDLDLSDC
# Cannabinoid receptor 1, sequence (P20272 whole entry): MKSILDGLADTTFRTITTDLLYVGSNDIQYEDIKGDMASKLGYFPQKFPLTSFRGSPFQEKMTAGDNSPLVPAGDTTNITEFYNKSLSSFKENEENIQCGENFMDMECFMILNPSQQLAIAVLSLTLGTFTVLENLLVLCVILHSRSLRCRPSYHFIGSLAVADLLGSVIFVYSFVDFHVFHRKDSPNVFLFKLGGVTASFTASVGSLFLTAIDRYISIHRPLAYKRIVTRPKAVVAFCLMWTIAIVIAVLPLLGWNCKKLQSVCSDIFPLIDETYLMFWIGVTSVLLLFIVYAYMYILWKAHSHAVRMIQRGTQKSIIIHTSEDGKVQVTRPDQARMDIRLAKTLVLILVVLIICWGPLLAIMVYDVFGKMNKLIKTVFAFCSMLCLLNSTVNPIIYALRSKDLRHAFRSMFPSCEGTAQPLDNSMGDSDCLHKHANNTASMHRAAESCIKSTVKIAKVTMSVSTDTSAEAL
# Cannabinoid receptor 1 (Rattus norvegicus), sequence (P20272 whole entry): as above
Compound,Ki [1],Ki [2],Activity [3],Activity [4],Activity [5],Activity [6]
COc1ccccc1Cc1cc2c(OC)ccc(C)c2oc1=O,3.65 µM,12.3 µM,–,–,–,–
Cc1c(C(=O)NN2CCOCC2)nn(-c2ccc(Cl)cc2Cl)c1-c1ccc(I)cc1,–,–,-19%,2%,–,–
O=c1oc2ccccc2cc1Cc1ccccc1,> 10 µM,> 10 µM,–,–,18%,28%
CCOC(=O)/C(=C/C=C/c1ccccc1)C(=O)Oc1c(C2SCCS2)ccc2c1C=CC(C)(C)O2,> 10 µM,1.37 µM,–,–,–,22%
COc1cc(C)cc2oc(=O)c(Cc3ccc(Cl)cc3)cc12,9.39 µM,2.08 µM,–,–,–,–
Cc1cc2cc(Cl)cc(Br)c2oc1=O,≥ 10 µM,≥ 10 µM,–,–,8%,3%
CC1(C)Oc2c(cccc2-c2ccccc2)C=C1C=O,> 10 µM,≥ 10 µM,–,–,46%,3%
COc1cccc2oc(=O)c(Cc3ccccc3)cc12,> 10 µM,19.1 µM,–,–,–,28%
O=c1oc2ccc(I)cc2cc1Cc1ccccc1,≥ 10 µM,> 10 µM,–,–,31%,44%
COc1ccc(Br)c2oc(=O)c(Cc3ccccc3)cc12,> 10 µM,> 10 µM,–,–,39%,29%
O=C1C2=Cc3ccccc3OC2CC/C1=C\c1ccccc1O (centres undefined),> 10 µM,4.9 µM,–,–,–,37%
COc1ccc2cc(C)c(=O)oc2c1,≥ 10 µM,≥ 10 µM,–,–,1%,2%
COc1cc(C)cc2oc(=O)c(Cc3ccc(C)cc3)cc12,4.76 µM,9.14 µM,–,–,–,–
COc1ccc2oc(=O)c(C)cc2c1,≥ 10 µM,> 10 µM,–,–,15%,7%
COc1ccccc1Cc1cc2c(C(C)C)ccc(C)c2oc1=O,5.67 µM,6.18 µM,–,–,–,–
COc1ccc(Cc2cc3c(OC)cc(C)cc3oc2=O)cc1,5.81 µM,6.14 µM,-10%,13%,–,–
COc1ccccc1Cc1cc2c(ccc3ccccc32)oc1=O,2.06 µM,> 10 µM,–,–,41%,–
COc1ccccc1Cc1cc2c(OC)cccc2oc1=O,3.49 µM,9.57 µM,–,–,–,–
COc1ccc(Br)c2c1C=C(C(C)=O)C(C)O2 (centres undefined),> 10 µM,> 10 µM,–,–,34%,7%

Compound,Ki [1],Ki [2],Activity [3],Activity [4],Activity [5],Activity [6]
COc1cc(Br)cc2cc(C)c(=O)oc12,> 10 µM,> 10 µM,–,–,17%,9%
COc1cccc(Cc2cc3c(OC)cc(C)cc3oc2=O)c1,3.37 µM,4.11 µM,–,–,–,–
COc1ccc(Cc2cc3c(OC)cc(C)cc3oc2=O)c(OC)c1,2.78 µM,6.23 µM,–,–,–,–
COc1cc(C)cc2oc(=O)c(Cc3ccccc3C)cc12,2.16 µM,1.17 µM,–,–,–,–
COc1cccc2cc(C)c(=O)oc12,> 10 µM,≥ 10 µM,–,–,6%,4%
Cc1cc2c(ccc3ccccc32)oc1=O,≥ 10 µM,> 10 µM,–,–,10%,2%
COc1cccc2cc(Cc3ccccc3)c(=O)oc12,≥ 10 µM,≥ 10 µM,–,–,6%,25%
COc1cc(C)cc2oc(=O)c(Cc3ccccc3Cl)cc12,1.54 µM,0.978 µM,–,–,–,–
COc1ccc2oc(=O)c(Cc3ccccc3)cc2c1,> 10 µM,≥ 10 µM,–,–,8%,37%
O=c1oc2ccc3ccccc3c2cc1Cc1ccccc1,≥ 10 µM,4.19 µM,-21%,15%,–,59%
Cc1ccc(C(C)C)c2cc(Cc3ccccc3)c(=O)oc12,4.27 µM,2.76 µM,-9%,19%,–,–
O=c1oc2ccc([N+](=O)[O-])cc2cc1Cc1ccccc1,> 10 µM,> 10 µM,–,–,32%,15%
COc1cc(C)cc2oc(=O)c(Cc3ccccc3)cc12,≥ 10 µM,3.46 µM,-8%,3%,–,45%
Cc1cc2c(C(C)C)ccc(C)c2oc1=O,> 10 µM,> 10 µM,–,–,26%,0%
COc1ccc2cc(Cc3ccccc3)c(=O)oc2c1,> 10 µM,> 10 µM,–,–,31%,33%
COc1ccccc1Cc1cc2c(OC)cc(C)cc2oc1=O,1.03 µM,0.738 µM,-16%,-2%,–,–
Cc1cc2cc(I)ccc2oc1=O,> 10 µM,> 10 µM,–,–,12%,10%
COc1cc(C)cc2oc(=O)c(Cc3ccccc3O)cc12,5.24 µM,1.1 µM,–,–,–,–
